High-throughput results from PubChem.
Only some compounds are listed: those with a hit (about 4.1% of all), similar ones and a draw of the others.
KCNQ1 pot – potentiators or activators of KCNQ1 channel, primary screen, cell-based, thallium flux, high-throughput | Potassium voltage-gated channel subfamily KQT member 1 (Homo sapiens), P51787 | CHO-K1 KCNQ1, thallium flux FluxOR fluorescence; hits give high values | B-score at 10 µM | 310,000 compounds, 0.35% hits | AID 2648, 2010;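 active means fluorescence ratio B-score, a plate-corrected score, at least three library SD, with initial intensity B-score within 5 SD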
Target sequence (P51787 whole entry, looked up): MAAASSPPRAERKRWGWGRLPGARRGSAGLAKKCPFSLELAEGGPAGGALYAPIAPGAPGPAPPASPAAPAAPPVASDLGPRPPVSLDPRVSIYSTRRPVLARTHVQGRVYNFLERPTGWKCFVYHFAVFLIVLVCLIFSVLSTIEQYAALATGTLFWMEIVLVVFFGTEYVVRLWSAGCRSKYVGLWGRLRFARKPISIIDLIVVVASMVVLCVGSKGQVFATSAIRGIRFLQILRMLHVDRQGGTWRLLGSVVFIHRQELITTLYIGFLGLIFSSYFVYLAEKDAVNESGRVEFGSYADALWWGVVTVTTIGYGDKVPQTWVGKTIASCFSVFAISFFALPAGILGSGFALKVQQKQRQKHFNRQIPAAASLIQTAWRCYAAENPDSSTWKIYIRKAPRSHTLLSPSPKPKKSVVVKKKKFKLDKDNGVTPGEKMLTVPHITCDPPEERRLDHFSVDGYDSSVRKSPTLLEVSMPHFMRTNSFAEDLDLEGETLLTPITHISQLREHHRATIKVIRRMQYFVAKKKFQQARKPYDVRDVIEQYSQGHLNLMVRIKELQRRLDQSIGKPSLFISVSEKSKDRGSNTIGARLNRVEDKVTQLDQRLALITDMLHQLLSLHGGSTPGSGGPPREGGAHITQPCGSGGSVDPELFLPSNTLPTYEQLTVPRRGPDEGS
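Material: CHO-K1 cells stably expressing KCNQ1. Medium: assay buffer for compound exposure, DMSO matched across wells. Reagent: K+/Tl+ depolarizing stimulus. Compound dosing: single-concentration screen. Times: 37 °C overnight plating, 90-min dark dye load, 20-min compound pretreatment. Technique: FluxOR Tl+ flux fluorescence.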
KCC2 mod – KCC2 cotransporter modulators, thallium flux, primary screen, cell-based, HEK293 KCC2, FluoZin-2 fluorescence, MLSMR. B-score of Tl+ flux slope (higher = more flux/activation; lower = inhibition) at 10 µM. Solute carrier family 12 member 5 (Homo sapiens), Q9H2X9. 190,000 compounds, 2.2% hits. KCC2 cells, thallium flux FluoZin-2 fluorescence;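 active means thallium flux slope and its plate-corrected score both differing from the plate sample mean at a set confidence after two filtering rounds, in either direction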;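 further: slope of fluorescence scaled to starting intensity during 10 to 20 s after thallium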
KCNQ1 block – inhibitors of human KCNQ1 channel, primary screen, cell-based, thallium flux, high-throughput; Potassium voltage-gated channel subfamily KQT member 1 (Homo sapiens), P51787; CHO-K1 KCNQ1, FluxOR thallium flux fluorescence; hits give high values; B-score at 10 µM; 310,000 compounds, 1.3% hits;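 active means compounds whose thallium flux B-score, printed positive for inhibition, exceeds three library SD while starting fluorescence stays within three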;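 further: channel opened by potassium depolarization with thallium stimulus after 20 min compound exposure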
hERG protect – hERG rescue from dofetilide block, primary screen, cell-based, CHO-hERG, FluxOR thallium flux, dofetilide IC70 | activation (rescue from dofetilide block), less the hit threshold, % at 10 µM | dofetilide IC70 present | Voltage-gated inwardly rectifying potassium channel KCNH2 (Homo sapiens), Q12809 | 310,000 compounds, 0.51% hits;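 active means activation above the mean of controls blocked by dofetilide plus 5 SD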;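 further: thallium influx through hERG after potassium depolarization seen as dye fluorescence rise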
KCNK3 block – human KCNK3 channel inhibitors, primary screen, CHO cells, FluxOR thallium flux, B-score; Potassium channel subfamily K member 3 (Homo sapiens), O14649; 340,000 compounds, 0.84% hits; AID 602410, 2012; FluxOR fluorescence; hits give low values; B-score at 10 µM;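 active means B-score under library mean minus 4 SD, starting fluorescence ratio at most library mean plus 5 SD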;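 further: more negative B-score means stronger inhibition of thallium flux through KCNK3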
KCNK9 block – KCNK9 potassium channel inhibitors, primary screen, HEK293 cells, thallium flux; FluxOR thallium flux fluorescence; hits give low values; 310,000 compounds, 1.2% hits; Potassium channel subfamily K member 9 (Homo sapiens), Q9NPC2; B-score at 10 µM; AID 488922, 2010;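 active means ratio B-score over 3 SD below the library mean, with starting fluorescence within 5 SD of its mean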;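 further: negative B-score means less thallium flux so channel inhibition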
KCNK9 block conf – KCNK9 potassium channel inhibitors, confirmation, HEK293 cells, thallium flux, duplicate; shares compounds with KCNK9 block; FluxOR thallium flux fluorescence; inhibition, % at 10 µM; 4,900 compounds, 43% hits; AID 492992, 2010;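 active means thallium signal inhibited by more than 5 SD of the compound-free buffer control wells, on both duplicate plates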;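 further: 0% = assay buffer control wells without compound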
Kir21 sel – mouse Kir2.1 channel inhibition, confirmation, selectivity assay for KCNK9 modulator project, cell-based, HEK293, thallium flux; shares compounds with KCNK9 block; Kir2.1 cells, FluxOR thallium flux fluorescence; inhibition, % at 10 µM; 4,900 compounds, 4% hits; AID 492993, 2010;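 active means thallium signal drop more than 5 SD beyond the mean of the no-compound control wells, seen in both duplicate plates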;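 further: signal is fluorescence rise after thallium addition divided by baseline fluorescence; plate controls were assay buffer only for no effect and full block by chlorpromazine control for full effect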
KCNK9 uninduced – thallium flux in non-induced HEK293 cells, confirmation, counter-screen for KCNK9 inhibitor project, cell-based, second counter screen, non-induced KCNK9-HEK293. shares compounds with KCNK9 block. FluxOR thallium flux. inhibition, % at 10 µM. 4,900 compounds, 40% hits. AID 492997, 2010;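 active means thallium signal drop beyond 5 SD of the untreated control mean, on both duplicate plates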;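 further: plate controls were buffer only IC0 wells for no effect and SID17386958 at its maximal inhibitory level for full effect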
KCNK3 inh conf – retest of human KCNK3 channel inhibitors, confirmation, CHO cells, FluxOR thallium flux, triplicate. 2,400 compounds, 99% hits. AID 651638, 2012. shares compounds with KCNK3 block. FluxOR fluorescence; 0% buffer, 100% carvedilol maximal block. ratio percent of control, % at 10 µM;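 active means ratio percent of control, averaged over triplicates, above buffer control mean plus 5 SD, cut at about 64% in these data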;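 further: ratio is the fluorescence rise from min to max over baseline after thallium stimulus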
KCNK3 uninduced – thallium flux inhibition in non-induced cells, primary screen, counter-screen for KCNK3 inhibitor project, cell-based, non-induced KCNK3 line, FluxOR thallium, triplicate; shares compounds with KCNK3 block; non-induced KCNK3 parental cells; hits give low values; thallium flux ratio (lower = more inhibition) at 10 µM; 2,400 compounds, 40% hits; AID 651747, 2012;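 active means thallium flux ratio, averaged over three wells, more than 5 SD below the buffer control mean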;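 further: host cells are CHO cells without KCNK3 induction; ratio is peak minus trough fluorescence over baseline then normalized to buffer controls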
* hit, by the source's call; i = inactive; nt = no result shown.

SMILES | KCNQ1 pot | KCC2 mod | KCNQ1 block | hERG protect | KCNK3 block | KCNK9 block | KCNK9 block conf | Kir21 sel | KCNK9 uninduced | KCNK3 inh conf | KCNK3 uninduced
COc1ccccc1N1CCN(C2CCCN(Cc3cccc(O)c3)C2)CC1 (centres undefined) | i | nt | i | -7 | i | i | nt | nt | nt | nt | nt
O=C(Nc1ccccc1N1CCCCC1)c1ccc(OC(F)F)cc1 | i | nt | i | -1 | -12* | -7.3* | nt | nt | nt | 92* | i
CN(C)c1ccc2c3c(cccc13)C(=O)N(c1ccccc1)C2=O | i | nt | i | -12 | nt | i | nt | nt | nt | nt | nt
O=C(Cc1cccs1)Nc1cccc(-c2nnc(-c3ccco3)o2)c1 | i | -0.45 | i | -1 | -10* | -9.3* | i | i | 26%* | 115* | i
O=C(NCc1ccccc1Cl)C1CCCN1S(=O)(=O)c1ccccc1F (centres undefined) | i | nt | i | -5 | i | i | nt | nt | nt | nt | nt
O=C(CCCSc1nnnn1-c1cccc2ccccc12)c1ccc(F)cc1 | i | -1.3 | i | -15 | -9.6* | -8.2* | i | 34%* | i | 102* | i
CCC/C(O)=C1\C(=O)CCCC1=NCCc1ccc(OCC)c(OCC)c1 | i | -3.4 | i | -13 | -9.2* | i | nt | nt | nt | 117* | i
CCOc1ccccc1CNC(=O)CCCc1cn(C)c2ccccc12 | i | i | i | -5 | i | i | i | i | i | nt | nt
CCOC(=O)Nc1cc(C)ccc1OC | i | 0.85 | i | -7 | i | i | nt | nt | nt | nt | nt
CCOc1cc(C)c(C(C)C)cc1S(=O)(=O)n1cnc(C)c1 | i | -0.018 | i | -6 | i | i | i | i | i | nt | nt
O=C(N/N=C/c1cccc(Oc2ccccc2)c1)c1cccc(Br)c1 | i | -0.46 | i | 5.6* | -11* | -11* | 54%* | i | 26%* | 99* | 0.16*
COc1ccc(OCc2n(CC(=O)OC3CC(C)CCC3C(C)C)c3ccccc3[n+]2C)cc1 (centres undefined) | i | -0.96 | 10* | -37 | -10* | -14* | 70%* | 79%* | i | 112* | i
O=C(Nc1cccc(NC(=O)c2cccs2)c1)c1ccc(Br)o1 | i | nt | i | -12 | -10* | -16* | 62%* | i | i | 99* | i
CCNC(=O)CNC(=O)c1nn(Cc2ccccc2)c(=O)c2ccccc12 | i | nt | i | 2 | -13* | -10* | 60%* | i | 24%* | 102* | i
Cc1ccc(C)c(-c2csc(N/N=C/c3ccco3)n2)c1 | i | 0.018 | i | -7 | -11* | -8.9* | 38%* | i | 27%* | 115* | 0.16*
N#CCSc1nc2c(c(C3CC=CCC3)c1C#N)CCC2 (centres undefined) | i | 0.91 | i | -14 | i | -8.4* | 34%* | i | 42%* | 107* | i
O=C(c1ccc(Cl)c(S(=O)(=O)N2CCOCC2)c1)N(c1ccccn1)C1CCCCC1 | i | 0.49 | i | -4 | i | i | i | i | i | nt | nt
CC1CCCC(C)N1C(=O)COC(=O)/C=C/c1ccc(Br)o1 (centres undefined) | nt | nt | nt | nt | i | nt | nt | nt | nt | nt | nt
CCN1C(C)=CC(=O)[C@@H](O)[C@H]1c1ccccc1Br | nt | nt | nt | nt | i | nt | nt | nt | nt | nt | nt
COC(=O)c1cc2sccc2n1Cc1nc(-c2cccc(Cl)c2)oc1C | i | -3 | i | -1 | -8.7* | -8.5* | 28%* | i | 30%* | 93* | i
OCCN1CCN(CCOc2cccc(Cl)c2)CC1 | i | nt | i | -3 | i | i | i | i | i | nt | nt
O=C1[C@@H]2[C@@H]3C[C@@H]([C@H]4ON=C(c5ccc(Cl)cc5Cl)[C@@H]34)[C@@H]2C(=O)N1C1CCCCC1 | i | 0 | i | -8 | i | i | i | i | i | nt | nt
COc1ccc(COc2ccc3ccc(=O)oc3c2)cc1 | i | nt | i | -6 | -10* | -12* | 46%* | i | 32%* | 115* | i
CC1(C)CC(=O)CC2(C1)NCC(c1ccccc1)c1c2[nH]c2ccccc12 (centres undefined) | i | -0.77 | i | -4 | -9.3* | -15* | 64%* | i | 34%* | 99* | i
CN(C)c1ccc(C(=O)OCC(=O)c2ccc[nH]2)cc1 | nt | nt | nt | nt | i | nt | nt | nt | nt | nt | nt
Cc1cn(C2OC(COC(=O)c3ccccc3)C(OC(=O)c3ccccc3)C2OC(=O)c2ccccc2)c(=O)[nH]c1=O (centres undefined) | i | -1.9 | i | -17 | -11* | -10* | 38%* | i | 34%* | 103* | 0.16*
Cc1cc(C)cc(C(=O)NC(=S)Nc2ccc(Cc3ccncc3)cc2)c1 | i | 1.6 | i | -10 | -10* | i | i | i | i | 98* | i
OCC1(Cc2ccccc2C(F)(F)F)CCN(Cc2ccc3c(c2)CCO3)CC1 | i | 0.079 | i | -10 | i | i | i | i | i | nt | nt
Cc1cc(OCC(=O)N2CCc3ccccc3C2)c2c(-c3ccccc3)cc(=O)oc2c1 | i | -0.038 | i | -3 | -11* | i | i | i | i | 99* | i
